Drawing on ChEMBL document CHEMBL5653631, “A Potent and Selective ULK1 Inhibitor Suppresses Autophagy and Sensitizes Cancer Cells to Nutrient Stress” (iScience, 2018), this text covers fold change (FC) and inhibition for two compounds.

The structures appear in SMILES notation.

The target of assay [1] is T1, Serine/threonine-protein kinase PLK4 (Homo sapiens) (UniProt O00444).
T1 sequence (whole entry): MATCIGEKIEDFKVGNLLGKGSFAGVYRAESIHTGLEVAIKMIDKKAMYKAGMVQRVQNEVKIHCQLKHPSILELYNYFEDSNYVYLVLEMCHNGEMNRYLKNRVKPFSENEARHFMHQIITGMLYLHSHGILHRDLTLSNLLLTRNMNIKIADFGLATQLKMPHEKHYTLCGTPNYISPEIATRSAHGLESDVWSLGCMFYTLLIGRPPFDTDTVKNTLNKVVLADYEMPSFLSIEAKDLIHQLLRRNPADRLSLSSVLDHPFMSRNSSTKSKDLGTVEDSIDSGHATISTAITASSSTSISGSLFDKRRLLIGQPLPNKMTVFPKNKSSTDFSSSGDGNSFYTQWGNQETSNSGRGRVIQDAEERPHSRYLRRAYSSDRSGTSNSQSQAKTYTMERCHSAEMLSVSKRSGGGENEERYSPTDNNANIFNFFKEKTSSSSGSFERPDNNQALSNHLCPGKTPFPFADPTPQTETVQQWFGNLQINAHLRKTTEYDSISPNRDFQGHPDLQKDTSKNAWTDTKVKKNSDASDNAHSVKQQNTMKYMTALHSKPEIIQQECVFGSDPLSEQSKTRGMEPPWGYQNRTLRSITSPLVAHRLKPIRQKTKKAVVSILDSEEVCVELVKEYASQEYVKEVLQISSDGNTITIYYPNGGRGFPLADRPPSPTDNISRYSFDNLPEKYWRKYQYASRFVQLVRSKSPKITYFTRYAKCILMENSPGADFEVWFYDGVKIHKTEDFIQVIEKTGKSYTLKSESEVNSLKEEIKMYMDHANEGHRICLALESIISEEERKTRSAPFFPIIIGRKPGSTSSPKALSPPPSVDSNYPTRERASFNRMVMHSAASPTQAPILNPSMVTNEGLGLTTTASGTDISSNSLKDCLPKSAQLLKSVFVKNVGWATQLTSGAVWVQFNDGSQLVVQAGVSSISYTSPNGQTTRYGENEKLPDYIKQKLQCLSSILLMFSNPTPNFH
Description: Inhibition of human recombinant PLK4 at 40 nM related to control ULK1.

The target in assay [2] is T2, MAPK/MAK/MRK overlapping kinase (Homo sapiens) (UniProt Q9UQ07).
T2 sequence (whole entry): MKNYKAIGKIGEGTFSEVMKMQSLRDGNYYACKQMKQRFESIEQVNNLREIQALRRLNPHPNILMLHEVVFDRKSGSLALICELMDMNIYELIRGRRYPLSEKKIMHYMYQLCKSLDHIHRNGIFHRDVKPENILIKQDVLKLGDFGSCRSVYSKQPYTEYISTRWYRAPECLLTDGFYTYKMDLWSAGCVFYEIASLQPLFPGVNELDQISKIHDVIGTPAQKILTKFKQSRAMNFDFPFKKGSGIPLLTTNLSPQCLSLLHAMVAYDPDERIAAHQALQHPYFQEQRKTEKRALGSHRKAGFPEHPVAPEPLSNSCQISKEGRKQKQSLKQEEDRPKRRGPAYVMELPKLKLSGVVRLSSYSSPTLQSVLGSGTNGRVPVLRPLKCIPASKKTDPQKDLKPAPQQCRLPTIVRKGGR
Briefly: Inhibition of human recombinant MOK at 40 nM in presence of ATP by radiometric assay relative to control.

For assay [3], the target named is Tyrosine-protein kinase Blk (Homo sapiens) (UniProt P51451). Description: Inhibition of human recombinant BLK at 40 nM related to control ULK1. In short, it runs like this:
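Radiometric activity assays in a panel of 327 human recombinant kinases, each run in duplicate at one inhibitor concentration. Activity remaining is expressed as percent of vehicle control, and percent inhibition is calculated as 100% minus percent activity remaining.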

Assay [4] addresses Ribosomal protein S6 kinase alpha-3 (Homo sapiens) (UniProt P51812). Description: Inhibition of human recombinant RSK2 at 500 nM in presence of ATP by radiometric assay relative to control.
Assay [5] concerns the target Tyrosine-protein kinase Fer (Homo sapiens) (UniProt P16591). Description: Inhibition of human recombinant FER at 500 nM in presence of ATP by radiometric assay relative to control.
For assay [6], the target named is T3, Serine/threonine-protein kinase TAO3 (Homo sapiens) (UniProt Q9H2K8).
T3 sequence (whole entry): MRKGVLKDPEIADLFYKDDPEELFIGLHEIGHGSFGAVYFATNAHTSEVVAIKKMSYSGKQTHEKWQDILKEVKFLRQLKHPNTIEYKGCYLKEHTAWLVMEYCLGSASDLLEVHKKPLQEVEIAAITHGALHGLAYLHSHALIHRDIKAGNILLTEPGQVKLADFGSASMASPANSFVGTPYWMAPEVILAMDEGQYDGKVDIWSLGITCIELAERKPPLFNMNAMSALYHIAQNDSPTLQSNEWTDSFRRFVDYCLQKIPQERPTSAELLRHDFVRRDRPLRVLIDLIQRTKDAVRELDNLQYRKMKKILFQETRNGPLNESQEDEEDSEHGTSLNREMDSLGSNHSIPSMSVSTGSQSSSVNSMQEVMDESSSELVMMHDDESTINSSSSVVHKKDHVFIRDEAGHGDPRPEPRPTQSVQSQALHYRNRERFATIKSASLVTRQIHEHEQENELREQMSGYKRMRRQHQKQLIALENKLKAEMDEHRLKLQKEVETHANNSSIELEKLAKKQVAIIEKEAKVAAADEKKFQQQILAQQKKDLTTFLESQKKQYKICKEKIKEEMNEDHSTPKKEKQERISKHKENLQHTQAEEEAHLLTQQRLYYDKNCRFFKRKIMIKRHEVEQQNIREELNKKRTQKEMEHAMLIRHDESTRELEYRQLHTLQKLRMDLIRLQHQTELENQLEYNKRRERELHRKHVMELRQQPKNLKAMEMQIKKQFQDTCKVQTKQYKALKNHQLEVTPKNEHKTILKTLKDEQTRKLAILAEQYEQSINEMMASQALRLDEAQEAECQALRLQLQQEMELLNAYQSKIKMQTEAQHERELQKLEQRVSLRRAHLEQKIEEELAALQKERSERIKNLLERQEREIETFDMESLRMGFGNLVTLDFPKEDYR
Description: Inhibition of human recombinant TAO3 at 500 nM related to control ULK1.

The term inhibition denotes the change of the read-out against control, counted positive when it falls.

Sequence of Tyrosine-protein kinase Fer (Homo sapiens) (P16591 whole entry, looked up): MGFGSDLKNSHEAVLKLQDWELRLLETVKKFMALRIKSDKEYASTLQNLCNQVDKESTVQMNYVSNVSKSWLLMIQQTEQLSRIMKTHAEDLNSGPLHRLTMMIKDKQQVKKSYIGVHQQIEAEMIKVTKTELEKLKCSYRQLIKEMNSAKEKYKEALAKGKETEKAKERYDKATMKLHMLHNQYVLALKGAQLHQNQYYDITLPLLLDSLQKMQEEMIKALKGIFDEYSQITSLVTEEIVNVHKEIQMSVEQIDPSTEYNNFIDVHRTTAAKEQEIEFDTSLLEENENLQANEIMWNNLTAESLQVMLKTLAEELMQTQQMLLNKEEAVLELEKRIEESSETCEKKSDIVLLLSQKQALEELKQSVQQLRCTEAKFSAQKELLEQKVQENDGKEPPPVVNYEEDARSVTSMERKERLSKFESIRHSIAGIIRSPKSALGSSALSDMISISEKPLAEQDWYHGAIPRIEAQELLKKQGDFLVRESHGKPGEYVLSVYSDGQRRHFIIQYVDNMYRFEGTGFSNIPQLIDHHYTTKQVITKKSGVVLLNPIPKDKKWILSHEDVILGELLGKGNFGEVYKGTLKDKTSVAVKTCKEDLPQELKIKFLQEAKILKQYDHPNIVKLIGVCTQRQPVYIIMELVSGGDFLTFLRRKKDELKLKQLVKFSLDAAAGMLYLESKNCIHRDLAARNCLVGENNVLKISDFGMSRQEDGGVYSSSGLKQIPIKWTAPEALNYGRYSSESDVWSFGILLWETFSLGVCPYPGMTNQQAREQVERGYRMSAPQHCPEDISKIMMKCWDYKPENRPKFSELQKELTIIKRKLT
Sequence of Tyrosine-protein kinase Blk (Homo sapiens) (P51451 2-505 limits assumed): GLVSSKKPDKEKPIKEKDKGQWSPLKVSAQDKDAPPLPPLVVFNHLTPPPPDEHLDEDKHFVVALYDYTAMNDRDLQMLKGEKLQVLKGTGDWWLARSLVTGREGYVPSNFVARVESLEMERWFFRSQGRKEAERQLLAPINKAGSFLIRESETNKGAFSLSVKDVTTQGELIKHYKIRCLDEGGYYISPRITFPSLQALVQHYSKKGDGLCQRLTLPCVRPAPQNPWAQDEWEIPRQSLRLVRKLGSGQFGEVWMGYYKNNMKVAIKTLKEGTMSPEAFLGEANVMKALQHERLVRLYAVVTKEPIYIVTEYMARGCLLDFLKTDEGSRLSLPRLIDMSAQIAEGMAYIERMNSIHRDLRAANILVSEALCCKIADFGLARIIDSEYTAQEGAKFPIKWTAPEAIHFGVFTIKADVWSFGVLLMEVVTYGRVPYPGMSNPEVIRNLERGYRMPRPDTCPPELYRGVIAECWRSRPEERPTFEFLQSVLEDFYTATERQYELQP
Sequence of Ribosomal protein S6 kinase alpha-3 (Homo sapiens) (P51812 whole entry): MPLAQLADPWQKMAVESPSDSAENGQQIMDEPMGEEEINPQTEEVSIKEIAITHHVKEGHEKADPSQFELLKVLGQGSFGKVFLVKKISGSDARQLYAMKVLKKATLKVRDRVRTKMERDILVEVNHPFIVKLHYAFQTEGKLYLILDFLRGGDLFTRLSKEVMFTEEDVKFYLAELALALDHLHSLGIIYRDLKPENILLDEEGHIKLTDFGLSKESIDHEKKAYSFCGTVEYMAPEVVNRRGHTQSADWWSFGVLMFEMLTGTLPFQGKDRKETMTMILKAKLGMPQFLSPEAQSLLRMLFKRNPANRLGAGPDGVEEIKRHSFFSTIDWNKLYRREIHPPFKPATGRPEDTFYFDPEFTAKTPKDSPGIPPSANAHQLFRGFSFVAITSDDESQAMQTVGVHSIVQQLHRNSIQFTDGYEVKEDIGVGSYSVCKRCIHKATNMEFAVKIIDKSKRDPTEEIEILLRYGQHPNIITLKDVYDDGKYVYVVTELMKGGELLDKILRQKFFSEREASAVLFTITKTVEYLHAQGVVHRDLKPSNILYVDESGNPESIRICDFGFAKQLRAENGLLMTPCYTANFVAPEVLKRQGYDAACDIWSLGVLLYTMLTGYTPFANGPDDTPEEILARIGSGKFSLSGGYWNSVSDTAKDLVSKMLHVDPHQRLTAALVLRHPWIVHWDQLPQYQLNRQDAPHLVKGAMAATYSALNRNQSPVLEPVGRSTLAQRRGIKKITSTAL

For the compound `O=C(N[C@@H](C1CC1)C(F)(F)F)c1cc(-c2cnn3cc(-c4ccc(F)cc4)cnc23)cs1`, the fold change (FC) was found to be 0.1 in assay [1] and 0.23 in assay [3]. Further, in assay [2], the inhibition was 0%.

In the case of `CNC(=O)c1ccccc1Oc1nc(Nc2cc(OC)c(OC)c(OC)c2)ncc1Br`, the inhibition in assay [4] came out at 37%; in assay [5] it was 0%. For the same compound, the fold change (FC) in assay [6] stood at 0.
